According to ChEMBL document CHEMBL2311448, “Enantioselective synthesis of derivatives and structure-activity relationship study in the development of NA255 as a novel host-targeting anti-HCV agent” (Bioorg Med Chem Lett, 2013):

Key:
[1] = Cytotoxicity against human Hepatoma cells; assay type: cell-based
Hepatitis C virus = assay: Antiviral activity against HCV infected in human hepatoma cells assessed as inhibition of viral replication; assay type: functional, organism-based, Hepacivirus hominis
[2] = Mean residence time in Sprague-Dawley rat liver at 10 mg/kg, sc; assay type: ADME, organism-based; design: dose 10 mg/kg, route subcutaneous
In short: (§1)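 Male Sprague–Dawley rats got a single subcutaneous dose of 10 mg/kg (n = 2) in 10% PEG300–10% HPCD in water. Plasma and liver concentrations were measured over time after dosing. Footnotes mark concentrations taken at 0.5 h and at 2 h postdosing. One compound was given as its tri-sodium salt.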

[3] = Cmax in Sprague-Dawley rat plasma at 10 mg/kg, sc at 0.5 hrs; assay type: ADME, organism-based; design: dose 10 mg/kg, route subcutaneous; in short: as §1
[4] = Mean residence time in Sprague-Dawley rat plasma at 10 mg/kg, sc; assay type: ADME, organism-based; design: dose 10 mg/kg, route subcutaneous; in short: as §1
[5] = AUC in Sprague-Dawley rat liver at 10 mg/kg, sc; assay type: ADME, organism-based; design: dose 10 mg/kg, route subcutaneous; in short: as §1
[6] = Half life in Sprague-Dawley rat liver at 10 mg/kg, sc; assay type: ADME, organism-based; design: dose 10 mg/kg, route subcutaneous; in short: as §1
[7] = Half life in Sprague-Dawley rat plasma at 10 mg/kg, sc; assay type: ADME, organism-based; design: dose 10 mg/kg, route subcutaneous; in short: as §1
[8] = AUC in Sprague-Dawley rat plasma at 10 mg/kg, sc; assay type: ADME, organism-based; design: dose 10 mg/kg, route subcutaneous; in short: as §1
[9] = Cmax in Sprague-Dawley rat liver at 10 mg/kg, sc at 2 hrs; assay type: ADME, organism-based; design: dose 10 mg/kg, route subcutaneous; in short: as §1

SMILES	CC50 [1]	IC50 (Hepatitis C virus)	also measured
CCCCCCCC(=O)CCCCCC/C=C/[C@H](C(=O)N[C@@H](Cc1ccccc1)C(=O)O)[C@@](O)(CC(=O)O)C(=O)O	13900 nM	17 nM	
CCCCCCCC(=O)CCCCCC/C=C/[C@H](C(=O)N[C@H](Cc1ccc(OCCC(C)C)cc1)C(=O)O)[C@@](O)(CC(=O)O)C(=O)O	> 5000 nM	> 5000 nM	
CCCCCCCCC(=O)CCCCCC/C=C/[C@H](C(=O)N[C@@H](Cc1ccc(OCCC(C)C)cc1)C(=O)O)[C@@](O)(CC(=O)O)C(=O)O	> 50000 nM	6.9 nM	
CCCCCCCC(=O)CCCCCC/C=C/[C@H](C(=O)N[C@@H](Cc1cccc2ccccc12)C(=O)O)[C@@](O)(CC(=O)O)C(=O)O	> 1000 nM	> 1000 nM	
CCCCCCCC(=O)CCCCCC/C=C/[C@H](C(=O)N[C@@H](CC1CCCCC1)C(=O)O)[C@@](O)(CC(=O)O)C(=O)O	> 5000 nM	> 5000 nM	
CCCCCCCC(=O)CCCCCC/C=C/[C@H](C(=O)N[C@@H](Cc1ccc(OCc2ccccc2)cc1)C(=O)O)[C@@](O)(CC(=O)O)C(=O)O	> 5000 nM	0.32 nM	
CCCCCCCC(=O)CCCCCC/C=C/[C@H](C(=O)NCCc1ccc(OCCC(C)C)cc1)[C@@](O)(CC(=O)O)C(=O)O	> 5000 nM	1000 nM	
CCCCCCCC(=O)CCCCCC/C=C/[C@H](C(=O)N[C@@H](Cc1ccc(-c2ccccc2)cc1)C(=O)O)[C@@](O)(CC(=O)O)C(=O)O	> 5000 nM	1.6 nM	
CCCCCCCCCC(=O)CCCC/C=C/[C@H](C(=O)N[C@@H](Cc1ccc(OCCC(C)C)cc1)C(=O)O)[C@@](O)(CC(=O)O)C(=O)O	> 1000 nM	5.1 nM	
CC#CCOc1ccc(C[C@H](NC(=O)[C@@H](/C=C/CCCCCCC(=O)CCCCCCC)[C@@](O)(CC(=O)[O-])C(=O)[O-])C(=O)[O-])cc1.[Na+].[Na+].[Na+]			MRT [2]: 7.3 h; Cmax [3]: 604 ng/mL; MRT [4]: 5.48 h; AUC [5]: 49600 ng·h/mL; half-life [6]: 4.75 h; half-life [7]: 3.99 h; AUC [8]: 3050 ng·h/mL; Cmax [9]: 7100 ng/mL
CCCCCCCC(=O)CCCCCC/C=C/[C@H](C(=O)N[C@@H](Cc1ccc(OCc2ccccc2)cc1)C(=O)[O-])[C@@](O)(CC(=O)[O-])C(=O)[O-].[Na+].[Na+].[Na+]			MRT [2]: 17 h; Cmax [3]: 209 ng/mL; MRT [4]: 13.6 h; AUC [5]: 100000 ng·h/mL; half-life [6]: 27.3 h; half-life [7]: 9.81 h; AUC [8]: 2690 ng·h/mL; Cmax [9]: 6590 ng/mL
CCCCCCC(=O)CCCCCC/C=C/[C@H](C(=O)N[C@@H](Cc1ccc(OCCC(C)C)cc1)C(=O)O)[C@@](O)(CC(=O)O)C(=O)O	> 1000 nM	19 nM	
CCCCCC(=O)CCCCCCCC/C=C/[C@H](C(=O)N[C@@H](Cc1ccc(OCCC(C)C)cc1)C(=O)O)[C@@](O)(CC(=O)O)C(=O)O	> 1000 nM	1.4 nM	
CCCC(=O)CCCCCC/C=C/[C@H](C(=O)N[C@@H](Cc1ccc(OCCC(C)C)cc1)C(=O)O)[C@@](O)(CC(=O)O)C(=O)O	> 5000 nM	800 nM	
CCCCCCCC(=O)CCCCCC/C=C/[C@H](C(=O)N[C@@H](Cc1ccc(OC)cc1)C(=O)O)[C@@](O)(CC(=O)O)C(=O)O	> 5000 nM	6.4 nM	
CCCCCCCC(=O)CCCCCC/C=C/[C@H](C(=O)N[C@@H](Cc1ccc(OCCCC)cc1)C(=O)O)[C@@](O)(CC(=O)O)C(=O)O	> 5000 nM	1.2 nM	
CCCCCCCC(=O)CCCCCC/C=C/[C@H](C(=O)N[C@@H](Cc1ccc(OCCCN)cc1)C(=O)O)[C@@](O)(CC(=O)O)C(=O)O	> 1000 nM	38 nM	
CC#CCOc1ccc(C[C@H](NC(=O)[C@@H](/C=C/CCCCCCC(=O)CCCCCCC)[C@@](O)(CC(=O)O)C(=O)O)C(=O)O)cc1	> 5000 nM	1.2 nM	

SMILES	CC50 [1]	IC50 (Hepatitis C virus)	also measured
CC(C)CCOc1ccc(C[C@H](NC(=O)[C@@H](/C=C/CCCCCCC(=O)CCc2ccccc2)[C@@](O)(CC(=O)O)C(=O)O)C(=O)O)cc1	> 1000 nM	290 nM	
CCCCCCCC(=O)CCCCCC/C=C/[C@H](C(=O)N[C@@H](Cc1ccc2ccccc2c1)C(=O)O)[C@@](O)(CC(=O)O)C(=O)O	> 5000 nM	14 nM	
CCCCCCCC(=O)CCCCCC/C=C/[C@H](C(=O)N[C@@H](Cc1ccc(-c2cccnc2)cc1)C(=O)O)[C@@](O)(CC(=O)O)C(=O)O	> 1000 nM	10 nM	
CC(C)CCCCC(=O)CCCCCC/C=C/[C@H](C(=O)N[C@@H](Cc1ccc(OCCC(C)C)cc1)C(=O)O)[C@@](O)(CC(=O)O)C(=O)O	> 1000 nM	5.7 nM	
CC(C)CCOc1ccc(C[C@H](NC(=O)[C@@H](/C=C/CCCCCCC(=O)Cc2ccccn2)[C@@](O)(CC(=O)O)C(=O)O)C(=O)O)cc1	> 1000 nM	> 1000 nM	
CCCCCCCCCCCCCC/C=C/[C@H](C(=O)NC(Cc1ccc(OCC=C(C)C)cc1)C(=O)O)[C@@](O)(CC(=O)O)C(=O)O (some centres undefined)	> 50000 nM	155 nM	
C=CCCCCCC(=O)CCCCCC/C=C/[C@H](C(=O)N[C@@H](Cc1ccc(OCCC(C)C)cc1)C(=O)O)[C@@](O)(CC(=O)O)C(=O)O	> 1000 nM	6.1 nM	
CCCCCCCC(=O)CCCCCC/C=C/[C@H](C(=O)N[C@@H](Cc1cccs1)C(=O)O)[C@@](O)(CC(=O)O)C(=O)O	> 1000 nM	490 nM	
CCCCCCCC(=O)CCCCCC/C=C/[C@H](C(=O)N[C@@H](Cc1ccc(OCCC(C)C)cc1)C(=O)O)[C@@](O)(CC(=O)O)C(=O)O	> 5000 nM	1.4 nM	
CCCCCCCC(=O)CCCCCC/C=C/[C@H](C(=O)N[C@@H](Cc1ccc(OCCCC(C)C)cc1)C(=O)O)[C@@](O)(CC(=O)O)C(=O)O	> 1000 nM	12 nM	
CCCCCCCC(=O)CCCCCC/C=C/[C@H](C(=O)N[C@@H](Cc1ccc(OCC=C(C)C)cc1)C(=O)O)[C@@](O)(CC(=O)O)C(=O)O	> 5000 nM		
CCCCCCCC(=O)CCCCCC/C=C/[C@H](C(=O)N[C@@H](Cc1ccc(Oc2ccccc2)cc1)C(=O)O)[C@@](O)(CC(=O)O)C(=O)O	> 5000 nM	1.9 nM	
CC(C)CCOc1ccc(C[C@H](NC(=O)[C@@H](/C=C/CCCCCCC(=O)CCC2CCCCC2)[C@@](O)(CC(=O)O)C(=O)O)C(=O)O)cc1	> 1000 nM	32 nM	
CCCCCCCC(=O)CCCCCCCC[C@H](C(=O)N[C@@H](Cc1ccc(OCCC(C)C)cc1)C(=O)O)[C@@](O)(CC(=O)O)C(=O)O	> 5000 nM	150 nM	
CCCCCCCC(=O)CCCCCC/C=C/[C@H](C(=O)N[C@@H](Cc1ccc(-c2cccc(OC)c2)cc1)C(=O)[O-])[C@@](O)(CC(=O)[O-])C(=O)[O-].[Na+].[Na+].[Na+]			MRT [2]: 16.1 h; Cmax [3]: 351 ng/mL; MRT [4]: 12.9 h; AUC [5]: 82900 ng·h/mL; half-life [6]: 21.3 h; half-life [7]: 14.8 h; AUC [8]: 2590 ng·h/mL; Cmax [9]: 5920 ng/mL
CCCCCCCC(=O)CCCCCC/C=C/[C@H](C(=O)N[C@@H](Cc1ccc(-c2cccc(OC)c2)cc1)C(=O)O)[C@@](O)(CC(=O)O)C(=O)O	> 1000 nM	2.6 nM	
CCCCCCCC(O)CCCCCC/C=C/[C@H](C(=O)N[C@@H](Cc1ccc(OCCC(C)C)cc1)C(=O)O)[C@@](O)(CC(=O)O)C(=O)O (mixture of isomers)	> 1000 nM	25 nM	
CCCCCCCC(=O)CCCCCC/C=C/[C@H](C(=O)N[C@@H](Cc1ccc(OCCC)cc1)C(=O)O)[C@@](O)(CC(=O)O)C(=O)O	> 5000 nM	2.6 nM	
